In ChEMBL document CHEMBL1156459, “Discovery of a small molecule antagonist of the parathyroid hormone receptor by using an N-terminal parathyroid hormone peptide probe” (Proc Natl Acad Sci U S A, 2007):
Calls of active or inactive are those of the source. The calls are words filed in the database; no cut-off is given here. Square brackets hold non-standard residues; d marks the D form. Peptide text beside a SMILES is read from it. * marks the point of attachment. X1 = O=C(c1ccccc1-c1c2ccc(=O)cc-2oc2cc(O)ccc12)*; hArg = N=C(N)NCCCC[C@H](N)C(=O)O; Nle = CCCC[C@H](N)C(=O)O; Aib = CC(C)(N)C(=O)O

Key:
[1] = target: T1, Parathyroid hormone/parathyroid hormone-related peptide receptor (Homo sapiens, UniProt Q03431); assay: Activity at human PTH/PTH-related peptide receptor expressed in HEK293 cells assessed as induction of luciferase activity by CRE-luciferase reporter assay; type: functional, cell-based
T1 sequence (Q03431 whole entry): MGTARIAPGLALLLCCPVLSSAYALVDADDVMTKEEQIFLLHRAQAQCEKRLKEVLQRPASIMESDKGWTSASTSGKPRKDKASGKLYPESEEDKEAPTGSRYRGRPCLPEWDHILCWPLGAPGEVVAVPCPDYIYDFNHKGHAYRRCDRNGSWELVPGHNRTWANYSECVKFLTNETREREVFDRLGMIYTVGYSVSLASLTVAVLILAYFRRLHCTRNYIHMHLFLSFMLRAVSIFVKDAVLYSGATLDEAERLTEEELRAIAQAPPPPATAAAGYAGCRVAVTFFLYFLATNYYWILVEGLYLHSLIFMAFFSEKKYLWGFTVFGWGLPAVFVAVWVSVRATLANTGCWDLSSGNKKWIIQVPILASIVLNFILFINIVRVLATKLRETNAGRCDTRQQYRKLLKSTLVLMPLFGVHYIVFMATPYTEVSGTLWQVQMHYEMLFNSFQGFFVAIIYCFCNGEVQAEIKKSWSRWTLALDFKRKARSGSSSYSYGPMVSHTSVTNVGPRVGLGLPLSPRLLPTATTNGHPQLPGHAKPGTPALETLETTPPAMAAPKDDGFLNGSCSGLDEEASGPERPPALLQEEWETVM

[2] = target: T1, Parathyroid hormone/parathyroid hormone-related peptide receptor; assay: Activity at human PTH/PTH-related peptide receptor expressed in SAOS2 cells assessed as cAMP formation; type: functional, cell-based, SAOS-2
Outline: (§1)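 Nonconfluent cells grown at 37°C in DMEM with 10% FBS, refed 12–24 h before assay. Rinsed with warm PBS, detached with prewarmed EDTA (37°C, 5–10 min), spun at 300 × g for 5 min. Resuspended in HBSS/5 mM Hepes/0.1% BSA/0.5 mM IBMX, pH 7.4. cAMP read by AlphaScreen.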

[3] = target: T2, Parathyroid hormone/parathyroid hormone-related peptide receptor (Rattus norvegicus, UniProt P25961); assay: Activity at rat PTH/PTH-related peptide receptor expressed in rat UMR106 cells assessed as cAMP formation; type: functional, cell-based; outline: as §1
T2 sequence (P25961 whole entry): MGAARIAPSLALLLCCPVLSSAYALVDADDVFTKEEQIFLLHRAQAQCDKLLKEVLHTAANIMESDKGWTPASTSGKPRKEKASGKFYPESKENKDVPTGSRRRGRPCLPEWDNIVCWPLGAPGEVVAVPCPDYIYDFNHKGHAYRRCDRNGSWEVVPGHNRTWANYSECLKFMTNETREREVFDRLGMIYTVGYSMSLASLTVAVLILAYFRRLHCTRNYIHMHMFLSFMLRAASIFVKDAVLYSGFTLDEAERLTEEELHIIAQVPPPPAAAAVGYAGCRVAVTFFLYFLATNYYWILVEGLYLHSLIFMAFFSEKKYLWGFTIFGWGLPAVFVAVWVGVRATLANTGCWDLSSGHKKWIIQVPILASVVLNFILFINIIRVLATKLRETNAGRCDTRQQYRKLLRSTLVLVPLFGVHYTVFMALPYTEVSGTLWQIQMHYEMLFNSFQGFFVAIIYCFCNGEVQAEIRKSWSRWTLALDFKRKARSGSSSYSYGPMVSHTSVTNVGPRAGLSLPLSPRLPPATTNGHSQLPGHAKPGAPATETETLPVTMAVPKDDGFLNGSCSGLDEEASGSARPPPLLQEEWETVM

[4] = target: T1, Parathyroid hormone/parathyroid hormone-related peptide receptor; assay: Displacement of [125I]DPC-AJ1951 from PTH/PTH-related peptide receptor expressed in HKRK-B28 cells; type: cell-based
Outline: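 Whole HKRK-B28 cells plated at 30,000/well and incubated overnight at 37°C, 5% CO2. Incubated 3 h at room temperature, washed three times, bound radioactivity counted by scintillation.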

Mus musculus = organism: Mus musculus; assay: Inhibition of bone mineralization in embryonic mouse metatarsal; type: functional

Row | EC50 [1] [nM] | EC50 [2] [nM] | EC50 [3] [nM] | IC50 [4] [nM] | SMILES | Activity (Mus musculus)
1 | 0.92 | 7.2 | – | 13.5 | CCCC[C@H](NC(=O)[C@H](CC(C)C)NC(=O)[C@H](CCC(N)=O)NC(=O)[C@@H](NC(=O)[C@H](CCC(=O)O)NC(=O)C(C)(C)NC(=O)[C@@H](NC(=O)C(C)(C)N)C(C)C)[C@@H](C)CC)C(=O)N[C@@H](Cc1cnc[nH]1)C(=O)N[C@@H](CCC(N)=O)C(=O)N[C@@H](CCCNC(=N)N)C(=O)N[C@@H](C)C(=O)N[C@@H](CCCCNC(=O)c1ccccc1-c1c2ccc(=O)cc-2oc2cc(O)ccc12)C(=O)N[C@@H](Cc1ccc(O)cc1)C(N)=O (H-[Aib]V[Aib]EIQL[Nle]HQRAK(X1)Y-NH2) | –
2 | 1.1 | 20 | – | 98.2 | CCCC[C@H](NC(=O)[C@H](CC(C)C)NC(=O)[C@H](CCC(N)=O)NC(=O)[C@@H](NC(=O)[C@H](CCC(=O)O)NC(=O)C(C)(C)NC(=O)[C@@H](NC(=O)C(C)(C)N)C(C)C)[C@@H](C)CC)C(=O)N[C@@H](Cc1cnc[nH]1)C(=O)N[C@@H](CCC(N)=O)C(=O)N[C@@H](CCCN=C(N)N)C(=O)N[C@@H](C)C(=O)N[C@@H](CCCCN)C(=O)N[C@@H](Cc1ccc(O)cc1)C(=O)N[C@@H](CCCCNC(=O)c1ccccc1-c1c2ccc(=O)cc-2oc2cc(O)ccc12)C(N)=O (H-[Aib]V[Aib]EIQL[Nle]HQRAKYK(X1)-NH2) | –

Second part, the molecule before the results:

Row | SMILES | EC50 [1] [nM] | EC50 [2] [nM] | EC50 [3] [nM] | IC50 [4] [nM] | Activity (Mus musculus)
3 | CCCC[C@H](NC(=O)[C@H](CC(C)C)NC(=O)[C@H](CCC(N)=O)NC(=O)[C@@H](NC(=O)[C@H](CCC(=O)O)NC(=O)[C@H](C)NC(=O)[C@@H](NC(=O)[C@H](C)N)C(C)C)[C@@H](C)CC)C(=O)N[C@@H](Cc1cnc[nH]1)C(=O)N[C@@H](CCC(N)=O)C(=O)N[C@@H](CCCCNC(=N)N)C(=O)N[C@@H](C)C(=O)N[C@@H](CCCCN)C(=O)N[C@@H](Cc1ccc(O)cc1)C(N)=O (H-AVAEIQL[Nle]HQ[hArg]AKY-NH2) | 13 | 1430 | 344 | 10600 | –
4 | CC[C@H](C)[C@H](NC(=O)[C@H](CCC(=O)O)NC(=O)C(C)(C)NC(=O)[C@@H](NC(=O)C(C)(C)N)C(C)C)C(=O)N[C@@H](CCC(N)=O)C(=O)N[C@@H](CC(C)C)C(=O)N[C@@H](CCSC)C(=O)N[C@@H](Cc1cnc[nH]1)C(=O)N[C@@H](CCC(N)=O)C(=O)N[C@@H](CCCCNC(=N)N)C(=O)N[C@@H](C)C(=O)N[C@@H](CCCCN)C(=O)N[C@@H](Cc1c[nH]c2ccccc12)C(=O)O (H-[Aib]V[Aib]EIQLMHQ[hArg]AKW-OH) | – | – | – | – | Active
5 | CCCC[C@H](NC(=O)[C@H](CC(C)C)NC(=O)[C@H](CCC(N)=O)NC(=O)[C@@H](NC(=O)[C@H](CCC(=O)O)NC(=O)C(C)(C)NC(=O)[C@@H](NC(=O)C(C)(C)N)C(C)C)[C@@H](C)CC)C(=O)N[C@@H](Cc1cnc[nH]1)C(=O)N[C@@H](CCC(N)=O)C(=O)N[C@@H](CCCCN=C(N)N)C(=O)N[C@@H](C)C(=O)N[C@@H](CCCCN)C(=O)N[C@@H](Cc1ccc(O)cc1)C(N)=O (H-[Aib]V[Aib]EIQL[Nle]HQ[hArg]AKY-NH2) | 0.06 | – | – | 7.2 | –
